In ChEMBL document CHEMBL1135653, “Novel apoptosis-inducing trans-platinum piperidine derivatives: synthesis and biological characterization” (J Med Chem, 2002):
pIC50: −log10 of the molar value. Values joined by “and” are separate entries in the source; they are usually repeats but may differ in a detail not shown here. Equal values may be shown once.

How the values were obtained:
[1] = In vitro growth inhibition against C-26 cells incubated for 24 hr using cytotoxicity assay; assay type: functional, cell-based, Mus musculus
How it was run: (§1)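 Methylene blue staining assay. Exponentially growing cells plated, incubated 24 h, then drugs added at various concentrations (saline for controls), four wells per variant. Drug exposure 4, 24 or 72 h, then washed and grown in fresh medium to 72 h total. Cells fixed in 2.5% glutaraldehyde, stained with 1% MB in 0.1 M borate pH 8.5, dye extracted with 0.1 N HCl at 37 °C, OD read at 620 nm. IC50 given as mean ± SD from at least two experiments.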

[2] = In vitro growth inhibition against C-26 cells incubated for 4 hr using cytotoxicity assay; assay type: functional, cell-based, Mus musculus; how it was run: as §1
OV-1063 [3] = experiment: In vitro growth inhibition against OV-1063 cells incubated for 72 hr using cytotoxicity assay; assay type: functional, cell-based, Homo sapiens; how it was run: as §1
[4] = In vitro growth inhibition against C-26 cells incubated for 72 hr using cytotoxicity assay; assay type: functional, cell-based, Mus musculus; how it was run: as §1
OV-1063 [5] = experiment: In vitro growth inhibition against OV-1063 cells incubated for 4 hr using cytotoxicity assay; assay type: functional, cell-based, Homo sapiens; how it was run: as §1
OV-1063 [6] = experiment: In vitro growth inhibition against OV-1063 cells incubated for 24 hr using cytotoxicity assay; assay type: functional, cell-based, Homo sapiens; how it was run: as §1
[7] = Solubility was determined in DDW(double distilled water) at 37 degrees Centigrade; assay type: physicochemical; settings: buffer

Row | Substance | pIC50 [1] | pIC50 [2] | pIC50 (OV-1063 [3]) | pIC50 [4] | pIC50 (OV-1063 [5]) | pIC50 (OV-1063 [6]) | Solubility [7] [µg/mL]
1 | cis-[ptcl2(NH3)(4-pic)] | 4.96 and 5.33 | 4.92 and 5.29 | 4.85 and 5.40 | 4.96 and 5.43 | 4.74 and 5.22 | 4.80 and 5.29 | 
2 | trans-[ptcl2(4-pic)(pip)] | 5.60 | 5.35 | 5.35 | 5.76 | 5.19 | 5.22 | 30
3 | trans-[ptcl2(4-pic)(pz)] HCl | 5.35 | 5.26 | 5.29 | 5.46 | 5.13 | 5.22 | 7500
4 | CISPLATIN | 6.22 | 5.82 | 6.30 | 6.70 | 5.70 | 6.15 | 2100
5 | TRANSPLATIN | 4.34 | 4.19 | 4.28 | 4.39 | 4.09 | 4.14 | 240
